# Assay results from ChEMBL document CHEMBL1155274, “Synthesis of some novel pyrazolo[3,4-b]pyridine and pyrazolo[3,4-d]pyrimidine derivatives bearing 5,6-diphenyl-1,2,4-triazine moiety as potential antimicrobial agents” (Eur J Med Chem, 2009).
# How the values were obtained:
# Staphylococcus aureus [1] = experiment: Antimicrobial activity against Staphylococcus aureus MTCCB 737 at 100 ug/mL after 16 to 20 hrs by disk diffusion method; format: functional; settings: read-out: IZ
# How it was run: (§1)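 Nutrient agar disc diffusion against bacterial strains, compounds in DMSO at a single test concentration. DMSO blank; tetracycline as reference drug. Plates incubated 16–20 h at 37 °C, and the inhibition zone was measured.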
# Alternaria alternata [2] = experiment: Antimicrobial activity against Alternaria alternata at 100 ug/mL after 3 to 4 days by disk diffusion method; settings: read-out: IZ
# [3] = system: Staphylococcus epidermidis; experiment: Antimicrobial activity against Staphylococcus epidermidis MTCCB 1824 at 100 ug/mL after 16 to 20 hrs by disk diffusion method; format: functional; settings: read-out: IZ; how it was run: as §1
# Aspergillus niger [4] = experiment: Antimicrobial activity against Aspergillus niger at 100 ug/mL after 3 to 4 days by disk diffusion method; settings: read-out: IZ
# Escherichia coli [5] = experiment: Antimicrobial activity against Escherichia coli MTCCB 1652 at 100 ug/mL after 16 to 20 hrs by disk diffusion method; format: functional; settings: read-out: IZ; how it was run: as §1
# Aspergillus fumigatus [6] = experiment: Antimicrobial activity against Aspergillus fumigatus at 100 ug/mL after 3 to 4 days by disk diffusion method; settings: read-out: IZ
# Artemia salina = experiment: Toxicity against Artemia salina assessed as number of the nauplii died after 24 hrs; format: organism-based; settings: in vivo
# How it was run: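 Artemia salina eggs were hatched in sea salt water (38 g/L) at 37 °C for 48 h with constant oxygen to give nauplii. Stocks were 10 mg per 2 mL DMSO, and five dilutions were run in triplicate with about 10 nauplii per vial. A DMSO-only vial served as control.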
# Escherichia coli [7] = experiment: Antimicrobial activity against Escherichia coli MTCCB 1652 after 24 hrs by serial dilution method; format: functional; settings: MTCCB 1652, 24 h
# How it was run: (§2)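 Tube serial dilution in nutrient broth at compound levels of 6.25, 12.5, 25, 50 and 100. Each tube received standardized microbial suspension (10^7 cells/mL) and was incubated 24 h at 37 °C. MIC was the lowest concentration preventing growth, i.e. maintaining or reducing inoculum viability.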
# Alternaria alternata [8] = experiment: Antimicrobial activity against Alternaria alternata after 24 hrs by serial dilution method; format: functional; how it was run: as §2
# Aspergillus niger [9] = experiment: Antimicrobial activity against Aspergillus niger after 24 hrs by serial dilution method; format: functional; how it was run: as §2
# Staphylococcus aureus [10] = experiment: Antimicrobial activity against Staphylococcus aureus MTCCB 737 after 24 hrs by serial dilution method; format: functional; settings: MTCCB 737, 24 h; how it was run: as §2
# Aspergillus fumigatus [11] = experiment: Antimicrobial activity against Aspergillus fumigatus at 30 ug/mL after 3 to 4 days by disk diffusion method; settings: read-out: IZ
# Alternaria alternata [12] = experiment: Antimicrobial activity against Alternaria alternata at 30 ug/mL after 3 to 4 days by disk diffusion method; settings: read-out: IZ
# Aspergillus niger [13] = experiment: Antimicrobial activity against Aspergillus niger at 30 ug/mL after 3 to 4 days by disk diffusion method; settings: read-out: IZ
# Escherichia coli [14] = experiment: Antimicrobial activity against Escherichia coli MTCCB 1652 at 30 ug/mL after 16 to 20 hrs by disk diffusion method; format: functional; settings: read-out: IZ
# How it was run: (§3)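 Nutrient agar disc diffusion against S. aureus MTCCB 737, S. epidermidis MTCCB 1824 and E. coli MTCCB 1652. Tetracycline served as the standard drug, and DMSO served as the blank. The inhibition zone was measured after 16–20 h at 37 °C.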
# [15] = system: Staphylococcus epidermidis; experiment: Antimicrobial activity against Staphylococcus epidermidis MTCCB 1824 at 30 ug/mL after 16 to 20 hrs by disk diffusion method; format: functional; settings: read-out: IZ; how it was run: as §3
# Staphylococcus aureus [16] = experiment: Antimicrobial activity against Staphylococcus aureus MTCCB 737 at 30 ug/mL after 16 to 20 hrs by disk diffusion method; format: functional; settings: read-out: IZ; how it was run: as §3
Compound,zone of inhibition at 100 µg/mL (Staphylococcus aureus [1]) [mm],zone of inhibition at 100 µg/mL (Alternaria alternata [2]) [mm],zone of inhibition at 100 µg/mL [3] [mm],zone of inhibition at 100 µg/mL (Aspergillus niger [4]) [mm],zone of inhibition at 100 µg/mL (Escherichia coli [5]) [mm],zone of inhibition at 100 µg/mL (Aspergillus fumigatus [6]) [mm],LC50 (Artemia salina) [ppm],MIC (Escherichia coli [7]) [µg/mL],MIC (Alternaria alternata [8]) [µg/mL],MIC (Aspergillus niger [9]) [µg/mL],MIC (Staphylococcus aureus [10]) [µg/mL],zone of inhibition at 30 µg/mL (Aspergillus fumigatus [11]) [mm],zone of inhibition at 30 µg/mL (Alternaria alternata [12]) [mm],zone of inhibition at 30 µg/mL (Aspergillus niger [13]) [mm],zone of inhibition at 30 µg/mL (Escherichia coli [14]) [mm],zone of inhibition at 30 µg/mL [15] [mm],zone of inhibition at 30 µg/mL (Staphylococcus aureus [16]) [mm]
CSc1nn(-c2nnc(-c3ccccc3)c(-c3ccccc3)n2)c2nc(C)c3c(=O)[nH]cnc3c12,17,12,17,10,10,11,–,–,–,–,–,–,–,–,–,–,–
BLEOMYCIN,–,–,–,–,–,–,0.41,–,–,–,–,–,–,–,–,–,–
CSc1nn(-c2nnc(-c3ccccc3)c(-c3ccccc3)n2)c2nc(-c3ccccc3)c3c(C)c(C#N)c(N)nc3c12,25,9,22,11,19,16,0.58,25,> 100,> 100,50,–,–,–,–,–,–
CSc1nn(-c2nnc(-c3ccccc3)c(-c3ccccc3)n2)c2nc(-c3ccccc3)c(C(C)=O)c(N)c12,16,5,18,4,13,10,–,–,–,–,–,–,–,–,–,–,–
CSc1nn(-c2nnc(-c3ccccc3)c(-c3ccccc3)n2)c2nc3c(C#N)c(N)nn3c(N)c12,24,16,22,18,17,22,2.31,> 100,25,25,50,–,–,–,–,–,–
CSc1nn(-c2nnc(-c3ccccc3)c(-c3ccccc3)n2)c(N)c1C#N,12,0,7,6,3,8,–,–,–,–,–,–,–,–,–,–,–
Cc1nc2c(c(NN)nn2-c2nnc(-c3ccccc3)c(-c3ccccc3)n2)c(=O)[nH]1,18,13,10,11,8,10,–,–,–,–,–,–,–,–,–,–,–
S=c1nc2c3c(n(-c4nnc(-c5ccccc5)c(-c5ccccc5)n4)nc3[nH]1)N=C(c1ccccc1)N2,16,5,13,11,9,9,–,–,–,–,–,–,–,–,–,–,–
N#Cc1c(N)nn2c(N)c3c(nc12)n(-c1nnc(-c2ccccc2)c(-c2ccccc2)n1)n1c(=O)c2ccccc2nc31,26,19,23,19,20,21,1.39,> 100,50,> 100,50,–,–,–,–,–,–
Cc1nc2c(c(=O)[nH]1)c1nnc(C)c(=O)n1n2-c1nnc(-c2ccccc2)c(-c2ccccc2)n1,28,16,26,15,29,19,6.49,12.5,50,25,25,–,–,–,–,–,–
CC(=O)N1CCN(c2ccc(OCC3COC(Cn4ccnc4)(c4ccc(Cl)cc4Cl)O3)cc2)CC1 (configuration not stated) [KETOCONAZOLE],–,–,–,–,–,–,–,–,6.25,6.25,–,18,21,20,–,–,–
CSC(Nc1c(C#N)c(SC)nn1-c1nnc(-c2ccccc2)c(-c2ccccc2)n1)=C(C#N)C#N,17,8,21,6,11,9,–,–,–,–,–,–,–,–,–,–,–
CC(=O)c1c(-c2ccccc2)nc2c3c(nn2-c2nnc(-c4ccccc4)c(-c4ccccc4)n2)N(c2ccccc2)C(C)=Nc13,18,9,13,7,10,3,–,–,–,–,–,–,–,–,–,–,–
O=C(O)c1cc(O)c(O)c(O)c1 [GALLIC ACID],–,–,–,–,–,–,4.53,–,–,–,–,–,–,–,–,–,–
Nc1nc(=S)[nH]c2nn(-c3nnc(-c4ccccc4)c(-c4ccccc4)n3)c(N)c12,9,2,11,7,13,11,–,–,–,–,–,–,–,–,–,–,–
CN(C)[C@@H]1C(O)=C(C(N)=O)C(=O)[C@@]2(O)C(O)=C3C(=O)c4c(O)cccc4[C@@](C)(O)[C@H]3C[C@@H]12 [TETRACYCLINE],–,–,–,–,–,–,–,12.5,–,–,6.25,–,–,–,28,25,30
Cc1nc2c(c(=O)[nH]1)c1nnc(-c3ccccc3)n1n2-c1nnc(-c2ccccc2)c(-c2ccccc2)n1,27,8,27,12,26,17,3.54,25,50,50,50,–,–,–,–,–,–
CSc1nn(-c2nnc(-c3ccccc3)c(-c3ccccc3)n2)c2nc(C)[nH]c(=O)c12,14,10,11,9,5,12,–,–,–,–,–,–,–,–,–,–,–
CSc1nn(-c2nnc(-c3ccccc3)c(-c3ccccc3)n2)c2nc(C)c(C#N)c(N)c12,19,5,16,7,12,6,–,–,–,–,–,–,–,–,–,–,–
